Tests used:
[1] = target: T1, Phospholipase A2 group V (Homo sapiens) (UniProt P39877); assay: Inhibition of human group V sPLA2 at 0.091 mol fraction using arachidonyl-1-14C PAPC by mixed micelles modified Dole assay
T1 sequence (whole entry): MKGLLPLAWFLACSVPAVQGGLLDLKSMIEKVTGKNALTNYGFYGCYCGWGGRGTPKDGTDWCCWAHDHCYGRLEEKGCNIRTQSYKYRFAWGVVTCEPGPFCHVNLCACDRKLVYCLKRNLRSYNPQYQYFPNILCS

[2] = target: T2, Cytosolic phospholipase A2 (Homo sapiens) (UniProt P47712); assay: Inhibition of human group IVA cPLA2 at 0.091 mol fraction using arachidonyl-1-14C PAPC by mixed micelles modified Dole assay
T2 sequence (whole entry): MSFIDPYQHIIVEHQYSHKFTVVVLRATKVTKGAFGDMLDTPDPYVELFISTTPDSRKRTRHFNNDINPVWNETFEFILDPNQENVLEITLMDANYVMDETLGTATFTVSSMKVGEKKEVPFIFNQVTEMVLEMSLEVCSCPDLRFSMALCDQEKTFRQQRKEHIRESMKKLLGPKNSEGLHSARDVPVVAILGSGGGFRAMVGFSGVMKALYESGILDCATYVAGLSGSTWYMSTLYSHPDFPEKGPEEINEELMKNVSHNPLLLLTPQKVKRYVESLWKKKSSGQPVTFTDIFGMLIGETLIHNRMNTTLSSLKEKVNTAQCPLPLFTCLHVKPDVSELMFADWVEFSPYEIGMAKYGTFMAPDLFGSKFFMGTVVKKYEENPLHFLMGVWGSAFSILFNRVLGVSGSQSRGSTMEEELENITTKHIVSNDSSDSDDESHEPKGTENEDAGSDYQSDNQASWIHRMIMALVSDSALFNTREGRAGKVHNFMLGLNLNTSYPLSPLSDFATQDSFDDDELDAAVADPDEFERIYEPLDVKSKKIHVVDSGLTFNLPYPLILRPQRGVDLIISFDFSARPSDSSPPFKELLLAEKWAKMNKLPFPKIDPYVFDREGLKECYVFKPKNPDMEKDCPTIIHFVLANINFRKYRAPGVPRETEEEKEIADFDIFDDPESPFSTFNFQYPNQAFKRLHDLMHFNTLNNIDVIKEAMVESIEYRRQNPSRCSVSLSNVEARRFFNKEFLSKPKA
How it was run: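 Buffer: 100 mM HEPES pH 7.5 with 90 μM CaCl2, 2 mM DTT and 0.1 mg/ml BSA. Inhibitor screened at 0.091 mole fraction, added from a 5 mM DMSO stock; percent inhibition recorded.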

[3] = target: T3, 85/88 kDa calcium-independent phospholipase A2 (Homo sapiens) (UniProt O60733); assay: Inhibition of human group VIA iPLA2 using arachidonyl-1-14C PAPC by mixed micelles modified Dole assay
T3 sequence (whole entry): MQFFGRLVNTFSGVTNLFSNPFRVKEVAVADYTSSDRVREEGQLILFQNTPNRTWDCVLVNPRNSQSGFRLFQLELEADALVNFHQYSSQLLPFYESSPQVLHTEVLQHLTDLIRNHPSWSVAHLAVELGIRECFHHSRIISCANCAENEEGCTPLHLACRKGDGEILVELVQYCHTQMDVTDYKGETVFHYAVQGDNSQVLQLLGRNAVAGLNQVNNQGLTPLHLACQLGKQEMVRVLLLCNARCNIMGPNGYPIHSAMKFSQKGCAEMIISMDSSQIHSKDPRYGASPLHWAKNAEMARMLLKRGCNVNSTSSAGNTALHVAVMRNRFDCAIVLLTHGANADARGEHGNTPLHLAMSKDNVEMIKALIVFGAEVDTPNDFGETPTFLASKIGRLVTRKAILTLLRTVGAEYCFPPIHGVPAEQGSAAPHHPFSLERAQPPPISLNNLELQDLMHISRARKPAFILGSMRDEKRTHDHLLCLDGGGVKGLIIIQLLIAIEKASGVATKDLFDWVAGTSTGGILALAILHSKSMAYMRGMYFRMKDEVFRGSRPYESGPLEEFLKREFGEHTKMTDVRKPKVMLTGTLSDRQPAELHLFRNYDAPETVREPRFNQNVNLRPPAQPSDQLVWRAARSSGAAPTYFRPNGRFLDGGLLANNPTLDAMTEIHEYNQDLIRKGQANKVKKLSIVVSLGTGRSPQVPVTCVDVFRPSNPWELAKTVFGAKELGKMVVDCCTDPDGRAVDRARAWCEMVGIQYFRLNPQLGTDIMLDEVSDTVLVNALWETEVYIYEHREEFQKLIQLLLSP
How it was run: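 Run in the same micelle substrate (Triton X-100/PAPC/14C-PAPC) in 100 mM HEPES pH 7.5, 2 mM ATP and 4 mM DTT, on compounds showing over 95% inhibition in the screen. Percent inhibition plotted against log mole fraction; XI(50) and its error obtained by nonlinear regression.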

[4] = target: T3, 85/88 kDa calcium-independent phospholipase A2 (Homo sapiens); assay: Inhibition of human group VIA iPLA2 at 0.091 mol fraction using arachidonyl-1-14C PAPC by mixed micelles modified Dole assay
How it was run: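 Substrate micelles: 400 μM Triton X-100, 98.3 μM PAPC, 1.7 μM arachidonyl-1-14C PAPC. Buffer: 100 mM HEPES pH 7.5, 2 mM ATP, 4 mM DTT. Inhibitor tested at 0.091 mole fraction from a 5 mM DMSO stock; percent inhibition determined.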

SMILES | inhibition [1] [%] | inhibition [2] [%] | XI50 [3] | inhibition [4] [%]
O=C(CSCCc1ccc2ccccc2c1)C(F)(F)F | 32 | 88 | 0.0002 | 99
COc1ccc(CCSCC(=O)C(F)(F)F)cc1 | < 25 | 60 | 9e-05 | 96
COc1ccc(CCSCC(=O)c2noc(C(C)(C)C)n2)cc1 | 38 | 70 | 0.0057 | 98
COc1ccc(CCCCC(=O)c2noc(C(C)(C)C)n2)cc1 | 35 | 52 |  | 64

Next, values leading:

inhibition [1] [%] | inhibition [2] [%] | XI50 [3] | inhibition [4] [%] | SMILES
< 25 | < 25 | 0.00015 | 99 | O=C(CSCCc1ccccc1)C(F)(F)C(F)(F)F
28 | 61 | 0.00012 | 100 | COc1ccc(CCSCC(=O)C(F)(F)C(F)(F)F)cc1

From ChEMBL document CHEMBL3817820, “Development of Potent and Selective Inhibitors for Group VIA Calcium-Independent Phospholipase A2 Guided by Molecular Dynamics and Structure-Activity Relationships” (J Med Chem, 2016)
